The source of these data is ChEMBL document CHEMBL4152358, “In vitro and in vivo anti-inflammatory properties of imine resveratrol analogues” (Bioorg Med Chem, 2018).

Data set [1] relates to Mus musculus. The data set is described as follows: Inhibition of CCL-2 production in ear tissue of croton oil-induced Balb/c mouse ear edema model at 0.1 mg/ear administered topically immediately post croton oil treatment by ELISA. In kind it is functional, organism-based. The essentials:
(§1)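 Half of each ear plug from the 4 h croton oil edema test (topical 0.1 mg/ear) was homogenized in extraction buffer (BSA 0.5%, PMSF 0.1%, […], EDTA 10mM, aprotinin 20kIU/ml) and spun at 440g for 15 min at 4 °C. IL-1β, IL-6 or CCL-2 in the supernatant measured by ELISA.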

The test system of data set [2] is RAW264.7. In words: Antiinflammatory activity in mouse RAW264.7 cells assessed as inhibition of LPS-induced IL-6 production by measuring IL-6 levels incubated with LPS for 1 hr followed by compound addition measured after 48 hrs by ELISA (reference value: 2.9 +/- 0.3 ng/ml). In kind it is functional. For orientation: An ELISA detects its analyte on a solid surface through an enzyme-linked reagent.

The subject of data set [3] is RAW264.7. The data set is described as follows: Antiinflammatory activity in mouse RAW264.7 cells assessed as inhibition of LPS-induced IL-12 production by measuring IL-12 levels incubated with LPS for 1 hr followed by compound addition measured after 48 hrs by ELISA (reference value: 4839.2 +/- 2.2 pg/ml). In kind it is functional.
For the next data set, the system named is B-cell line. The data set is described as follows: Antiproliferative activity against LPS-induced B cells isolated from splenocytes of C57/BL6 mouse at 50 uM incubated with LPS for 1 hr followed by compound addition measured after 72 hrs by MTT assay. In kind it is functional, cell-based. The essentials: (§2)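 C57BL/6 splenocytes (1x10⁵/well) cultured in RPMI 1640 with 10% FBS. Stimulated 1 h with Con A 5 µg/mL (T cells) or E. coli LPS 1 µg/mL (B cells) at 37°C, 5% CO₂. Treated at 50 µM and cultured 72 h more, then read by MTT. Expressed as % proliferation relative to untreated stimulated cells.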
For orientation: Formazan colour is commonly taken as a measure of viable cells.

Data set [4] concerns RAW264.7. The data set is described as follows: Immunomodulatory activity in LPS-stimulated mouse RAW264.7 cells assessed as decrease in CD86 expression at 50 uM incubated with LPS for 1 hr followed by compound addition measured after 24 hrs by flow cytometry. The format is functional, cell-based. The essentials: (§3)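 RAW 264.7 cells (4 x 10⁵/well, triplicate) given E. coli LPS 1 µg/mL for 1 h, then treated at 50 µM for 24 h. Cells Fc-blocked with anti-CD16/32 and stained with FITC anti-CD80, anti-CD86 or anti-MHC II (I-A^b). Two independent experiments.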
(Flow cytometry measures light scatter and fluorescence of single cells or particles in a stream.)

Data set [5] relates to Mus musculus. The data set is described as follows: Antiinflammatory activity in croton oil-induced Balb/c mouse ear edema model assessed as inhibition of leucocyte infiltration at 0.1 mg/ear administered topically immediately post croton oil treatment and measured after 4 hrs by hematoxylin and eosin staining based light microscopic method. The format is functional, organism-based. An outline of the steps: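 Ear plugs from the 4 h croton oil edema test in Balb/c mice were fixed 24 h in 70% ethanol, kept in 10% formalin, paraffin-embedded and cut at 4 µm. Sections stained with H&E and leucocyte infiltration judged qualitatively by light microscopy at 400x.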

Data set [6] deals with RAW264.7. In words: Immunomodulatory activity in LPS-stimulated mouse RAW264.7 cells assessed as decrease in CD80 expression at 50 uM incubated with LPS for 1 hr followed by compound addition measured after 24 hrs by flow cytometry. The format is functional, cell-based. An outline of the steps:
as §3

The subject of the next data set is Murine T-cell line. In words: Antiproliferative activity against Con-A-induced T cells isolated from splenocytes of C57/BL6 mouse at 50 uM incubated with Con-A for 1 hr followed by compound addition measured after 72 hrs by MTT assay. In kind it is functional, cell-based. An outline of the steps:
as §2

In data set [7] the test system is RAW264.7. The data set is described as follows: Antiinflammatory activity in mouse RAW264.7 cells assessed as inhibition of LPS/IFNgamma-induced NO production by measuring NO levels incubated with LPS/IFNgamma for 1 hr followed by compound addition measured after 48 hrs by Griess assay (reference value: 55 +/- 2.6 microM). The format is functional.
A short description of data set [8]: Antioxidant activity assessed as DPPH radical scavenging activity after 30 mins by spectrophotometric method. In kind it is functional. The essentials:
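Left 30 min at room temperature in the dark and absorbance read at 510 nm. IC50 taken graphically from the linear range of the concentration versus scavenging plot. Run twice, each in triplicate.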

The test system of data set [9] is RAW264.7. The data set is described as follows: Immunomodulatory activity in LPS-stimulated mouse RAW264.7 cells assessed as decrease in MHC-2 expression at 50 uM incubated with LPS for 1 hr followed by compound addition measured after 24 hrs by flow cytometry. In kind it is functional, cell-based. The essentials:
as §3

The subject of data set [10] is RAW264.7. The data set is described as follows: Antiinflammatory activity in mouse RAW264.7 cells assessed as inhibition of LPS/IFNgamma-induced NO production at 50 uM incubated with LPS/IFNgamma for 1 hr followed by compound addition measured after 48 hrs by Griess assay relative to control. In kind it is functional.
Data set [11] deals with Mus musculus. The data set is described as follows: Inhibition of myeloperoxidase activity in ear tissue of croton oil-induced Balb/c mouse ear edema model at 0.1 mg/ear administered topically immediately post croton oil treatment by spectrophotometric method. In kind it is functional, organism-based. An outline of the steps: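 Ear tissue homogenized in PBS and the pellet resuspended in 0.5% HTAB, then given 3 freeze/thaw cycles. Cleared supernatant mixed 1:1 with 6 mM o-phenylenediamine in 10 mM citrate pH 4.5, with 20% H₂O₂ added. Stopped after 15 min with 1 M H₂SO₄ and read spectrophotometrically.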

In data set [12] the test system is RAW264.7. In words: Antiinflammatory activity in mouse RAW264.7 cells assessed as inhibition of LPS-induced TNFalpha production by measuring TNFalpha levels incubated with LPS for 1 hr followed by compound addition measured after 48 hrs by ELISA (reference value: 58.6 +/- 7.4 ng/ml). The format is functional.
Data set [13] has as its system Mus musculus. In words: Antiinflammatory activity in Balb/c mouse ear edema model assessed as inhibition of croton oil-induced ear edema at 0.1 mg/ear administered topically immediately post croton oil treatment and measured after 4 hrs relative to control. In kind it is functional. An outline of the steps: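 Female Balb/c mice 8–10 weeks old (n = 6/group). 20 µL of 2.5% v/v croton oil applied to the inner surface of the right ear, acetone vehicle to the left. Treatment given topically straight after, 0.1 mg/ear in 20 µL, with acetone as negative control. Killed at 4 h and 6 mm plugs taken from both ears. Edema read as right minus left ear plug weight, mean S.D.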

In data set [14] the test system is RAW264.7. In words: Cytotoxicity against mouse RAW264.7 cells assessed as reduction in cell viability at 50 uM after 48 hrs by MTT assay. The format is cell-based. The following applies: raw264.7, 48 h. The essentials: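 RAW264.7 cells seeded at 2 x 10⁵/well and grown 24 h, then exposed to 25 or 50 µM (ethanol ≤1%) for 48 h. MTT 0.5 mg/mL added for 2 h at 37 °C, formazan dissolved in DMSO, OD read at 595 nm. Viability given relative to untreated control, mean SD.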

The test system of data set [15] is Mus musculus. In words: Effect on IL-1beta production in ear tissue of croton oil-induced Balb/c mouse ear edema model at 0.1 mg/ear administered topically immediately post croton oil treatment by ELISA. The format is functional, organism-based. An outline of the steps: as §1
For data set [16], the system named is RAW264.7. The data set is described as follows: Antiinflammatory activity in mouse RAW264.7 cells assessed as inhibition of LPS-induced CCL-2 production by measuring CCL-2 levels incubated with LPS for 1 hr followed by compound addition measured after 48 hrs by ELISA (reference value: 12.73 +/- 0.10 ng/ml). The format is functional.
The next data set deals with J774.A1. The data set is described as follows: Antiinflammatory activity in mouse J774A.1 cells assessed as inhibition of LPS-induced IL-1beta production by measuring IL-1beta levels incubated with LPS for 1 hr followed by compound addition measured after 24 hrs by ELISA (reference value: 382.3 +/- 50 pg/ml). In kind it is functional.
The subject of data set [17] is RAW264.7. The data set is described as follows: Cytotoxicity against mouse RAW264.7 cells assessed as reduction in cell viability at >= 100 uM after 48 hrs by MTT assay. The following applies: raw264.7, 48 h. The format is cell-based.
The subject of data set [18] is Mus musculus. In words: Inhibition of IL-6 production in ear tissue of croton oil-induced Balb/c mouse ear edema model at 0.1 mg/ear administered topically immediately post croton oil treatment by ELISA. The format is functional, organism-based. An outline of the steps:
as §1

The source made the active and inactive calls. The rule behind the calls is not given here.

In general, inhibition refers to the percentage by which the read-out fell short of the control. For orientation: IC50 means the concentration needed to halve the response being measured. Turning to `Oc1ccc(/C=C/c2cc(O)cc(O)c2)cc1` [RESVERATROL], the inhibition result in the data set on Mus musculus [1] and in the data set with Mus musculus [18] was “inactive” each time. In addition, the Activity in the data set with RAW264.7 [2] is 1.6 ng/mL; with RAW264.7 [3], 1036 pg/mL; in the data set with RAW264.7 [7] it was 44.5 µM; with RAW264.7 [12], 31 ng/mL; in the data set on RAW264.7 [14] it was “Non-Toxic”; with RAW264.7 [16] it was 6.6 ng/mL. Moreover, the values for the Activity with J774.A1 and with RAW264.7 [17] were 159.7 pg/mL and “Toxic”, respectively. Moreover, the result in the data set with B-cell line, in the data set with RAW264.7 [4], in the data set with RAW264.7 [6] and in the data set with Murine T-cell line was Active. In the data set on Mus musculus [5], the “inhibition of leucocyte infiltration (qualitative)” value was “Active”. Further, the IC50 in [8] was determined as 65.6 µM. Moreover, the result in the data set with RAW264.7 [9] and in the data set with Mus musculus [15] was inactive. Also, the inhibition at 50 µM with RAW264.7 [10] came to 25%. For the same molecule, the inhibition result in the data set on Mus musculus [11] was “Active”. Besides, in the data set with Mus musculus [13], the “inhibition (INH)” value is listed as 40%.
